Data from ChEMBL document CHEMBL5705894, “SB1518, a novel macrocyclic pyrimidine-based JAK2 inhibitor for the treatment of myeloid and lymphoid malignancies” (Leukemia, 2011).
Active and inactive are the calls of the source. The calls are words filed in the database; no cut-off is given here.

Columns and labels:
T47D = experiment: Antiproliferative activity against human T47D cells assessed as inhibition of cell viability incubated for 48 hrs by CellTiterGlo assay; type: functional, cell-based
Summary of the method: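 Cells from ATCC, grown per supplier guidance, were seeded at 30–50% confluency and dosed the next day in triplicate at concentrations up to 10 μM for 48 h. Viability was read by luminescent ATP (CellTiter-Glo), and IC50 was fitted from dose–response curves.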

SET-2 [1] = experiment: Anti-tumor activity against human SET2 cells xenografted in SCID Beige mouse assessed as tumor growth inhibition at 75 mg/kg, po administered for 18 days and measured twice a week relative to control; type: functional; conditions: SET-2, 432 h, time 18 day, read-out: TGI
Summary of the method: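 SCID beige mice received 5 × 10^6 SET-2 cells subcutaneously in the right flank, in serum-free medium mixed 1:1 with Matrigel. Dosing began when tumors averaged about 280 mm3 (day 31). Oral gavage at 10 ml/kg for 18 consecutive days, 12 mice per group. Caliper volume = (w² × l)/2. Animals were killed 3 h after the final dose.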

MCF7 = experiment: Antiproliferative activity against human MCF7 cells assessed as inhibition of cell viability incubated for 48 hrs by CellTiterGlo assay; type: functional, cell-based; conditions: MCF7, 48 h
Summary of the method: (§1)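 Cells seeded at 30–50% confluency in 96-well plates, then treated the next day in triplicate at up to 10 μM for 48 h. Viability read by CellTiter-Glo luminescence. IC50 taken from fitted dose–response curves.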

NCI-H322M = experiment: Antiproliferative activity against human NCI-H322M cells assessed as inhibition of cell viability incubated for 48 hrs by CellTiterGlo assay; type: functional, cell-based; summary of the method: as §1
Mus musculus [2] = experiment: In vivo inhibition of JAK2 V617F mutant in SCID Beige mouse xenografted with human SET2 cells assessed as decreased STAT5 phosphorylation at Y694 by immunoblotting analysis; type: functional, organism-based; conditions: dose 75-150 mg/kg, route po
Summary of the method: (§2)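 Subcutaneous SET-2 tumors in SCID beige mice. Single oral doses of 75 or 150 mg/kg were given at about 300 mm3 tumor size; in the chronic arm, dosing ran for 18 days. Tumors were collected 3 h post-dose, lysed, and immunoblotted for pJAK2 (Y1007/8) and pSTAT5.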

[3] = Antiproliferative activity against mouse 32D cells harboring JAK2 assessed as inhibition of cell viability incubated for 48 hrs by CellTiterGlo assay; type: functional, cell-based; summary of the method: as §1
Karpas-1106P [4] = experiment: Induction of cell cycle arrest in human KARPAS-1106P cells expressing JAK2 assessed as accumulation of cells at G0/1 phase incubated for 24 hrs by PI staining based flow cytometry; type: functional
Summary of the method: (§3)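 Cells were fixed in 70% ice-cold ethanol and stained with propidium iodide, then analysed by flow cytometry for cell-cycle distribution.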

CHL-1 = experiment: Antiproliferative activity against human CHL-1 cells assessed as inhibition of cell viability incubated for 48 hrs by CellTiterGlo assay; type: functional, cell-based; conditions: CHL-1, 48 h; summary of the method: as §1
[5] = tested on: Tyrosine-protein kinase JAK2 (Homo sapiens), O60674 [V617F]; conditions: SET2, dose 8-1000 nM, time 3.0 hrs
A549 = experiment: Antiproliferative activity against human A549 cells assessed as inhibition of cell viability incubated for 48 hrs by CellTiterGlo assay; type: functional, cell-based; conditions: A549, 48 h; summary of the method: as §1
[6] = tested on: Tyrosine-protein kinase JAK2 (Homo sapiens), O60674 [V617F]; conditions: HEL 92.1.7, dose 8-1000 nM, time 3.0 hrs
[7] = tested on: Tyrosine-protein kinase JAK2 (Homo sapiens), O60674 [V617F]; conditions: SET2, dose 8-1000 nM, time 3.0 hrs; remark: listed apart in the source
PC-3 = experiment: Antiproliferative activity against human PC-3 cells assessed as inhibition of cell viability incubated for 48 hrs by CellTiterGlo assay; type: functional, cell-based; conditions: PC-3, 48 h; summary of the method: as §1
[8] = tested on: Tyrosine-protein kinase JAK2 (Homo sapiens), O60674 [V617F]; conditions: HEL 92.1.7, dose 8-1000 nM, time 3.0 hrs; remark: listed apart in the source
Karpas-1106P [9] = experiment: Antiproliferative activity against human KARPAS-1106P cells harboring JAK2 assessed as inhibition of cell viability incubated for 48 hrs by CellTiterGlo assay; type: functional, cell-based; summary of the method: as §1
Karpas-1106P [10] = experiment: Induction of cell cycle arrest in human KARPAS-1106P cells expressing JAK2 assessed as decrease in accumulation of cells at S phase incubated for 24 hrs by PI staining based flow cytometry; type: functional; summary of the method: as §3
[11] = tested on: Tyrosine-protein kinase JAK2 (Mus musculus), Q62120 [V617F]; experiment: Inhibition of JAK2 V617F mutant transfected in mouse BaF3 cells assessed as increased JAK2 phosphorylation at Y1007/8 at 8 to 1000 nM incubated for 3 hrs by Western blotting analysis; type: cell-based; conditions: dose 8-1000 nM
[12] = tested on: Tyrosine-protein kinase JAK2 (Homo sapiens), O60674 [V617F]; conditions: SET2, dose 8-1000 nM, time 3.0 hrs; remark: listed apart in the source
[13] = tested on: Tyrosine-protein kinase JAK2 (Homo sapiens), O60674 [V617F]; conditions: HEL 92.1.7, dose 8-1000 nM, time 3.0 hrs; remark: listed apart in the source
SET-2 [14] = experiment: Induction of apoptosis in human SET2 cells assessed as activation of caspase-3/7 incubated for 16 hrs; type: functional, cell-based
Summary of the method: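 SET-2 and Karpas 1106P cells were exposed to graded drug concentrations for 16 h. Apoptosis was read as caspase-3/7 activation.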

MOLM-13 = experiment: Antiproliferative activity against human MOLM-13 cells harboring FLT3-ITD mutant assessed as inhibition of cell viability incubated for 48 hrs by CellTiterGlo assay; type: functional, cell-based; conditions: MOLM-13, 48 h; summary of the method: as §1
[15] = target: Tyrosine-protein kinase JAK2 (Homo sapiens) (UniProt O60674); conditions: HEK-293T, dose 8-1000 nM, time 3.0 hrs
HCT-116 = experiment: Antiproliferative activity against human HCT-116 cells assessed as inhibition of cell viability incubated for 48 hrs by CellTiterGlo assay; type: functional, cell-based; conditions: HCT-116, 48 h; summary of the method: as §1
Mus musculus [16] = experiment: In vivo inhibition of JAK2 V617F mutant in SCID Beige mouse xenografted with human SET2 cells assessed as increased JAK2 phosphorylation at Y1007/8 by immunoblotting analysis; type: functional, organism-based; conditions: dose 75-150 mg/kg, route po; summary of the method: as §2
[17] = tested on: KATO III stomach cancer cell line; experiment: Antiproliferative activity against human KATO III stomach cancer cell line assessed as inhibition of cell viability incubated for 48 hrs by CellTiterGlo assay; type: functional, cell-based; summary of the method: as §1

Sequence of Tyrosine-protein kinase JAK2 (Homo sapiens), O60674 [V617F] (O60674 whole entry V617F): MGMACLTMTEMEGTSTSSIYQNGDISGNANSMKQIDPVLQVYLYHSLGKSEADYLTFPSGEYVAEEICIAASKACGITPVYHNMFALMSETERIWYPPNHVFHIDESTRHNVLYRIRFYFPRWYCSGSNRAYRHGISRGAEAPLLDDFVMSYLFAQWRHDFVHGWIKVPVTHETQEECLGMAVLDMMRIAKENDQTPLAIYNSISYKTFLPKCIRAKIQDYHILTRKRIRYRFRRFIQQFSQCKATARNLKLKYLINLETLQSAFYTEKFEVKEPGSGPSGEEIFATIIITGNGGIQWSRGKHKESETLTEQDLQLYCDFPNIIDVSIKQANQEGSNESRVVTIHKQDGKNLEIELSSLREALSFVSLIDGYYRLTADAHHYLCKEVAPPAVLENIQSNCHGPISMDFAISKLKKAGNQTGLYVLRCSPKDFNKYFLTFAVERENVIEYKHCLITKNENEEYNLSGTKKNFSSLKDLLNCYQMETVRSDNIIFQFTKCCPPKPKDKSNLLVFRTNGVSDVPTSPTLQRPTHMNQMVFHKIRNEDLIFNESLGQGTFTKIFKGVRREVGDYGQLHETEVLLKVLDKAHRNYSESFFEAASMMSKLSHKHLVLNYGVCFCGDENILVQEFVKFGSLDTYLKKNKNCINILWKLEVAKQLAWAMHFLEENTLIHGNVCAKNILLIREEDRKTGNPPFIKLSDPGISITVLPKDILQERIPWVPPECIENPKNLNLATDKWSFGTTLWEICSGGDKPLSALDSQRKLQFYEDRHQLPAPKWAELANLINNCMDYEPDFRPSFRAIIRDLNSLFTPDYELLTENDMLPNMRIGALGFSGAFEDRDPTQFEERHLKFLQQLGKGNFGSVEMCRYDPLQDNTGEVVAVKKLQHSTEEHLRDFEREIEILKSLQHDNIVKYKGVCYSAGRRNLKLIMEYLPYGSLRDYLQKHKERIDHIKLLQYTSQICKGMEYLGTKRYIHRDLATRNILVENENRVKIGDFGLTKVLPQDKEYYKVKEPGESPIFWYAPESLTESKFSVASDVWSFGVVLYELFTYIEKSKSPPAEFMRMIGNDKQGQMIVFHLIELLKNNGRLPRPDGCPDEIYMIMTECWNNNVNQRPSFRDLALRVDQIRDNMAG
Sequence of Tyrosine-protein kinase JAK2 (Mus musculus), Q62120 [V617F] (Q62120 as listed by the source): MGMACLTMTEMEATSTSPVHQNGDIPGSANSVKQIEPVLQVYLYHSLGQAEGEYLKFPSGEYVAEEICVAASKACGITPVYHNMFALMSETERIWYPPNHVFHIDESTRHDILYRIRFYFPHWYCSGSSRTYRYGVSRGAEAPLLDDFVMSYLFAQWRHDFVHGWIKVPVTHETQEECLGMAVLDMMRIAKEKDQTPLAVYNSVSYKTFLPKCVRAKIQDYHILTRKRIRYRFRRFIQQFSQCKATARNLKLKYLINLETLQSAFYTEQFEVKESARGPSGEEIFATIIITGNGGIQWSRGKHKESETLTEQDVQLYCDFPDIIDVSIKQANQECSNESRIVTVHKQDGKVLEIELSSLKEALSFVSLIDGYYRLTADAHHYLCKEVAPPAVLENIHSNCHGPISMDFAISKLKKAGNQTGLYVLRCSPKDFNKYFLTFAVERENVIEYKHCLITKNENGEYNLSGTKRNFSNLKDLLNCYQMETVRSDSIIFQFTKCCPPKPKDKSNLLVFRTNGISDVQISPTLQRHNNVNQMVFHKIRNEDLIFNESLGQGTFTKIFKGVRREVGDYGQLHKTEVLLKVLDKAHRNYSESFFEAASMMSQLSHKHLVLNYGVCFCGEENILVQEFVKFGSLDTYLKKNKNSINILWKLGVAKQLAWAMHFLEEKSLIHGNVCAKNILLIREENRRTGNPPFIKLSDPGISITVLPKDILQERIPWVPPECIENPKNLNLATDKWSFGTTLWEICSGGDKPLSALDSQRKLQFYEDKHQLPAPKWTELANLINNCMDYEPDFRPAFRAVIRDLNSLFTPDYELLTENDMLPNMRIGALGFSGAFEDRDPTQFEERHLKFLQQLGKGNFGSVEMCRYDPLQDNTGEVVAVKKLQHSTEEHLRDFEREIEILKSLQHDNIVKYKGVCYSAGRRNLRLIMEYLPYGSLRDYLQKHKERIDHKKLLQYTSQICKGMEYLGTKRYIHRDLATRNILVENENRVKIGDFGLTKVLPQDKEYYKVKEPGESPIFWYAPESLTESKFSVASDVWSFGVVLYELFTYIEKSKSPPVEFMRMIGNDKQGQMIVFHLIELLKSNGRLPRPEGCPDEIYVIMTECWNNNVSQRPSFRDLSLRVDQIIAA
Sequence of Tyrosine-protein kinase JAK2 (Homo sapiens) (O60674 whole entry): as the sequence (O60674 whole entry V617F) above, with F617V counted along it

IC50 (T47D): 1280 nM
IC50 (MCF7): 853 nM
IC50 (NCI-H322M): 2180 nM
inhibition [5]: Dose-Dependent Effect
IC50 (A549): 2550 nM
inhibition [6]: Active
inhibition [7]: Active
IC50 (PC-3): 770 nM
inhibition [8]: Dose-Dependent Effect
IC50 (Karpas-1106P [9]): 348 nM
inhibition [11]: Active
inhibition [12]: Dose-Dependent Effect
inhibition [13]: Dose-Dependent Effect
EC50 (SET-2 [14]; SET-2, 16 h): 571 nM
IC50 (MOLM-13): 67 nM
inhibition [15]: Dose-Dependent Effect
IC50 (HCT-116): 1690 nM
IC50 [17]: 2060 nM
SMILES: C1=N/C2=N/c3ccc(OCCN4CCCC4)c(c3)COC/C=C/COCc3cccc(c3)C(=C1)N2 [PACRITINIB]
inhibition in vivo at 75 mg/kg (SET-2 [1]): 40%
Activity (Mus musculus [2]): Dose-Dependent Effect
IC50 [3]: 402 nM
Activity (Karpas-1106P [4]): Dose-Dependent Effect
IC50 (CHL-1): 1400 nM
Activity (Karpas-1106P [10]): Dose-Dependent Effect
Activity (SET-2 [14]): Dose-Dependent Effect
Activity (Mus musculus [16]): Dose-Dependent Effect
